Laboratory results published in ChEMBL document CHEMBL1955761, “Privileged scaffolds or promiscuous binders: a comparative study on rhodanines and related heterocycles in medicinal chemistry” (J Med Chem, 2012).
The source made the active and inactive calls.

Key:
Prothrombin (Bos taurus) = Prothrombin (Bos taurus) (UniProt P00735); test: Inhibition of bovine plasma thrombin using Boc-Val-Pro-Arg-AMC as substrate at 25 uM preincubated for 15 mins measured after 10 mins by fluorimetric assay
In short: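 Purchased bovine plasma thrombin at 10 nM final, preincubated 15 min with 25 μM inhibitor; reaction started with 50 μM substrate. Buffer 50 mM Tris-HCl pH 7.5, 150 mM NaCl, 0.05% Tween 20. Triplicate, averaged.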

Dengue virus = test: Inhibition of Dengue virus NS2B-NS3 protease using Abz-NleKRRS-3-(NO2)Y as substrate at 50 uM preincubated for 15 mins measured every sec for 15 mins by fluorimetric analysis
Escherichia coli [1] = test: Inhibition of Escherichia coli MurA using PEP as substrate assessed as inorganic phosphate release at 25 uM preincubated for 10 mins measured after 60 mins […]
Escherichia coli [2] = test: Inhibition of Escherichia coli MetAP at 10 uM after 15 mins by fluorescence analysis

| Structure (SMILES) | inhibition (Prothrombin (Bos taurus)) | inhibition (Dengue virus) | inhibition (Escherichia coli [1]) | inhibition (Escherichia coli [2]) |
| --- | --- | --- | --- | --- |
| O=C1NC(=S)N/C1=C\c1c(F)c(F)c(F)c(F)c1F | 29% | 24% | 17% | 13% |
| O=C1NC(=S)S/C1=C\c1c(F)c(F)c(F)c(F)c1F | 25% | 27% | inactive | inactive |
| O=C1NC(=O)/C(=C/c2ccc3ccccc3c2)S1 | 19% | inactive | inactive | inactive |
| O=C1NC(=O)/C(=C/c2ccc(Cl)s2)N1 | 25% | 16% | 38% | inactive |
| CC(=O)n1cc(/C=C2\SC(=O)NC2=O)c2ccccc21 | inactive | 11% | inactive | inactive |
| O=C1NC(=O)/C(=C/c2ccccc2)S1 | 15% | 25% | inactive | inactive |
| O=C1NC(=O)[C@H](Cc2ccccc2)N1 | inactive | inactive | inactive | 22% |
| O=C1NC(=O)/C(=C/c2c[nH]c3ccccc23)S1 | 23% | 26% | inactive | 10% |
| O=C1NC(=S)S/C1=C\c1ccc([N+](=O)[O-])cc1 | 25% | 46% | 65% | 11% |
| COc1ccc(/C=C2\NC(=O)NC2=O)cc1 | 10% | 24% | inactive | 10% |
| O=C1NC(=S)S/C1=C\c1cc(Br)cs1 | 21% | 47% | 18% | inactive |
| O=C1NC(=O)/C(=C/c2ccccn2)S1 | 29% | 15% | inactive | 12% |
| CC(=O)N1C(=S)NC(=O)[C@@H]1CCCCN | inactive | inactive | 12% | inactive |
| NC(=O)CC[C@@H]1NC(=S)NC1=O | inactive | 10% | 25% | inactive |
| O=C1NC(=O)/C(=C/c2ccc(Cl)cc2Cl)S1 | 28% | 13% | inactive | inactive |
| O=C1NC(=O)/C(=C/c2ccc(O)c(O)c2)N1 | 32% | 37% | 70% | 100% |
| Cn1cc(/C=C2\NC(=O)NC2=O)c2ccccc21 | 20% | 34% | inactive | inactive |
| Cc1ccc(/C=C2\SC(O)=NC2=O)cc1 | 18% | 17% | inactive | inactive |
| NCCCC[C@@H]1NC(=S)NC1=O | inactive | 11% | inactive | inactive |
| O=C1NC(=O)C(Cc2ccc(O)c(O)c2)N1 (stereo not given) | inactive | inactive | 79% | 84% |
| O=C1NC(=O)/C(=C/C=C/c2ccco2)S1 | 24% | inactive | 24% | 12% |
| O=C1NC(=O)/C(=C/c2ccc(Br)s2)S1 | 19% | inactive | 62% | 12% |
| O=C1NC(=O)/C(=C/c2ccc([N+](=O)[O-])cc2)S1 | inactive | inactive | inactive | 13% |
| O=C1NC(=O)/C(=C2\CCOc3ccccc32)S1 | inactive | 35% | inactive | 11% |
| O=C1NC(=S)N/C1=C\C1CCCCC1 | 18% | 30% | 16% | 20% |
| O=C1NC(=S)N[C@H]1Cc1c[nH]c2ccccc12 | inactive | inactive | 11% | 13% |
| COc1ccc(/C=C/C=C2\SC(=O)NC2=O)cc1 | 11% | 18% | 13% | inactive |
| O=C1NC(=S)S/C1=C1/CCOc2ccccc21 | 18% | 44% | inactive | inactive |
| COc1ccc(/C=C2\SC(=O)NC2=O)cc1 | 32% | 19% | 84% | 11% |

Results, then the molecule that gave them:

| inhibition (Prothrombin (Bos taurus)) | inhibition (Dengue virus) | inhibition (Escherichia coli [1]) | inhibition (Escherichia coli [2]) | Structure (SMILES) |
| --- | --- | --- | --- | --- |
| 22% | 50% | 16% | inactive | Cn1cc(/C=C2\NC(=S)NC2=O)c2ccccc21 |
| inactive | 13% | 17% | inactive | COc1cc(/C=C2\NC(=O)NC2=O)ccc1O |
| inactive | inactive | inactive | 24% | O=C1NC(=S)NC1=C(c1ccccc1)c1ccccc1 |
| 23% | 38% | 72% | 26% | COc1cc(/C=C2\NC(=S)NC2=O)ccc1O |
| 11% | 44% | 31% | inactive | O=C1NC(=S)N/C1=C\c1sccc1Br |
| 22% | 16% | inactive | inactive | O=C1NC(=O)/C(=C/c2cccs2)N1 |
| 26% | 44% | inactive | inactive | O=C1NC(=S)S/C1=C\c1c[nH]c2ccccc12 |
| 24% | 11% | 30% | 11% | O=C1NC(=O)/C(=C/c2cccs2)S1 |
| 23% | 25% | 10% | inactive | O=C1NC(=O)/C(=C/c2ccco2)N1 |
| 20% | inactive | 69% | inactive | C/C(=C1/SC(=S)NC1=O)c1ccc(F)cc1 |
| 11% | 33% | 10% | inactive | COc1ccccc1/C=C1\SC(=S)NC1=O |
| inactive | 38% | 100% | 17% | O=C1NC(=O)/C(=C/c2ccccc2)N1 |
| 38% | 47% | 13% | 95% | O=C1NC(=S)N/C1=C\c1ccccn1 |
| 12% | 28% | 21% | 15% | O=C1NC(=S)N/C1=C\c1cccc(O)c1 |
| inactive | inactive | inactive | inactive | O=C1NC(=O)C(Cc2cccs2)N1 (stereo not given) |
| 17% | 46% | 75% | 10% | O=C1NC(=S)N/C1=C\c1ccc(Br)s1 |

| inhibition (Prothrombin (Bos taurus)) | inhibition (Dengue virus) | inhibition (Escherichia coli [1]) | inhibition (Escherichia coli [2]) | Structure (SMILES) |
| --- | --- | --- | --- | --- |
| 39% | 48% | 11% | inactive | O=C1NC(=S)N/C1=C\c1ccc(O)cc1 |
| 17% | 35% | inactive | 12% | O=C1NC(=S)N/C1=C\c1ccccc1 |
| 18% | inactive | 44% | inactive | O=C1NC(=O)/C(=C/c2sccc2Br)S1 |
| inactive | 18% | inactive | 11% | O=C1NC(=O)/C(=C/c2cccc(O)c2)S1 |
| 34% | 47% | 24% | inactive | O=C1NC(=S)S/C1=C\c1ccc(O)cc1 |
| 20% | 43% | 50% | 42% | C/C(=C1/NC(=S)NC1=O)c1cccs1 |
| 13% | 50% | inactive | inactive | COc1ccc(/C=C2\NC(=S)NC2=O)cc1 |
| 17% | 45% | 11% | inactive | C/C(=C1/SC(=S)NC1=O)c1cccs1 |
| inactive | 12% | 13% | 58% | C/C(=C1/NC(=S)NC1=O)c1ccc(C2CCCCC2)cc1 |
| 12% | 27% | inactive | inactive | O=C1NC(=O)/C(=C/c2cccc(O)c2)N1 |
| 35% | 50% | 89% | 65% | O=C1NC(=S)S/C1=C\c1ccc(O)c(O)c1 |
| 19% | 20% | 41% | inactive | O=C1NC(=O)/C(=C/c2ccco2)S1 |
| 27% | 46% | 32% | 15% | O=C1NC(=S)N/C1=C\c1ccc2ccccc2c1 |
| 20% | 44% | 18% | 11% | COc1ccc(/C=C2\NC(=S)NC2=O)cc1OC |
| 25% | 52% | 17% | inactive | O=C1NC(=S)S/C1=C\c1ccco1 |
